Source: PubChem BioAssay
NS3 helicase inh – blocks Hepatitis C virus NS3 helicase unwinding. inhibition, % at 10.9 µM. hit rate 0.56% among 290,000. NS3 helicase DNA unwinding, Cy5 molecular beacon fluorescence;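 active means inhibition above the mean of all tested compounds plus 3 SD, set per campaign, cut at about 35% in these data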;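 further: 0% = DMSO wells and 100% = thioflavine S control wells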
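assay system = NS3 helicase fragment of HCV | buffer or medium = MOPS pH 6.5, MgCl2, DTT, Tween20, BSA | timing = 60 min unwinding reaction at 25 °C after ATP addition | signal = Cy5 beacon fluorescence read at start and 1 h | read-out basis = % inhibition of unwinding | control set = low DMSO, high thioflavine S at 110 µM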
DNA FID counter – displaces DNA intercalator in HCV helicase counter-screen. DNA fluorescent intercalator displacement, fluorescence. inhibition, % at 7.9 µM. hit rate 0.17% among 290,000. AID 1845; in the data active means inhibition above about 37%;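 further: 0% = vehicle and 100% = reference compound; higher means more ethidium bromide displaced from hairpin DNA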
GPR7 antagonist – blocks human GPR7 receptor signaling | P48145 | GPR7-expressing cells, fluorescence antagonist assay | inhibition, % at 4.4 µM | hit rate 1.1% among 290,000 | AID 1861; in the data active means inhibition above about 16%, passing the limit was not always enough;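 further: cells stimulated with the agonist NPW; 0% = agonist with vehicle and 100% = vehicle without agonist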
Target sequence (P48145 whole entry, looked up): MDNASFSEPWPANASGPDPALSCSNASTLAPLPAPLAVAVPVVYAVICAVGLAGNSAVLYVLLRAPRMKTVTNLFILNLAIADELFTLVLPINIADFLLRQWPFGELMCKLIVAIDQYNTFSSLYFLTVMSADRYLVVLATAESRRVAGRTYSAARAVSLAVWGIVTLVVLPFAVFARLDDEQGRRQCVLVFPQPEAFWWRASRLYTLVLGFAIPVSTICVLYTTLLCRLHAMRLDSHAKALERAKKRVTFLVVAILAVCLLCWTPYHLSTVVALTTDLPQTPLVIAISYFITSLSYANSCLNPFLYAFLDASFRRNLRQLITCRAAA
DAGLB inh – diacylglycerol lipase beta (human) inhibition; Q8NCG7; HEK293T DAGLB membrane lysate, EnzChek fluorogenic substrate; inhibition, % at 5.17 µM; hit rate 0.059% among 340,000; in the data active means inhibition above about 34%;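 further: 0% = enzyme with vehicle and 100% = wells lacking enzyme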
core dimer inh – HCV core protein dimerization inhibition; inhibition, % at 5 µM; hit rate 0.33% among 300,000; TR-FRET GST/Flag-core106 dimerization, 1536-well;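 active means inhibition above the mean of all tested compounds plus 3 SD, set per screening campaign, cut at about 45% in these data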
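Assay system – GST-tagged and Flag-tagged HCV core protein residues 1-106 · Quantity – core106 proteins, GST 13.5 nM and Flag 17 nM · Benchmarks – unlabelled core106 and no-GST-core106 wells · Read-out basis – percent inhibition of core106 dimerization signal · Detection – time-resolved FRET, ex 340 nm, em 617 and 671 nm · Schedule – 4 h at 22.5 °C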
GRK2 aptamer HTS – human GRK2 inhibition via aptamer displacement; bead flow cytometry, FAM-aptamer displacement from GRK2; AID 488847; hit rate 0.59% among 330,000; inhibition of aptamer binding, % at 10 µM; P25098;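 active means inhibition of aptamer binding above 40%, roughly 3 SD of noise, on plates passing a quality check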;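 further: median bead fluorescence of bound FAM aptamer so fluorescent compounds give negative values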
Starred values were filed as active, the others as inactive; . = not tested or not shown. Only some compounds are listed: those with a hit (about 2.2% of all), similar ones and a draw of the others.

SMILES	NS3 helicase inh	DNA FID counter	GPR7 antagonist	DAGLB inh	core dimer inh	GRK2 aptamer HTS
COc1cc2oc3ccccc3c(=O)c2cc1OC	-15	-22	7	-1	-2	86*
Cc1ccc(CS(=O)(=O)c2ncc(Cl)c(C(=O)Nc3nnc(C(C)C)s3)n2)cc1	-1	-53	-7	2	12	0
CC(NC(=O)CN1CCc2ccccc21)c1ccccc1 (stereo unspecified)	17	-10	-4	8	28	6
C#CCOCCOCCOCCNc1nc(N2CCN(C(=O)[C@H]([C@@H](C)CC)n3cc([C@@H](N)Cc4ccc(O)cc4)nn3)CC2)nc(N2CCN(C(=O)[C@H](Cc3ccc(O)cc3)n3cc([C@@H](N)C(C)CC)nn3)CC2)n1 (stereo partly specified)	-69	45*	-17	3	2	0
CCCCS(=O)(=O)/C=C\C=C/S(=O)(=O)CCCC	-6	-9	40*	-1	-5	0
CCN1CCN(CC(=O)Nc2ccccc2)C(=O)C1=O	34	2	15*	-3	-7	0
CCc1cc(-c2nnn(CCC3COCCO3)c2C(C)(C)O)ccc1-c1cn(CCc2c[nH]c3ccccc23)nn1 (stereo unspecified)	.	.	.	1	.	.
CC(=O)c1ccc(NC(=O)CN2C(=O)/C(=C/C=C/c3ccccc3)SC2=S)cc1	27	-12	2	10	65*	19
COC(=O)C1CN(C(=O)C(C)Oc2ccc(C(C)C)cc2)c2ccccc2O1 (stereo unspecified)	-4	-33	14	-9	1	0
CCC(=O)N1N=C(c2cccs2)CC1c1ccc(OC)cc1 (stereo unspecified)	-4	-23	-19	-1	.	2
O=C(Nc1ccc(Cl)c([N+](=O)[O-])c1)c1cnccn1	-1	-5	-8	1	55*	0
CCCCn1nc(C(=O)Nc2ccccc2N2CCCC2)c2ccccc2c1=O	.	.	.	-21	.	1
Cc1ccc(NC(=S)NCc2ccc(S(N)(=O)=O)cc2)cc1Cl	5	-3	20*	2	1	2
CN(C)S(=O)(=O)c1cccc(-c2nn(-c3ccccc3)cc2/C=C2\SC(=S)NC2=O)c1	32	-13	-7	14	52*	2
Cc1[nH]c2ccccc2c1/C=N/n1cnnc1	-3	0	-6	-2	2	0
CC(C)(C)c1ccc(OCCCn2ccnc2)cc1	-26	14	-2	-1	6	1
Cc1nn(Cc2ccc(F)cc2)c(C)c1NC(=O)c1cnn2c1NC(c1cccs1)CC2C(F)(F)F (stereo unspecified)	-11	-45	8	5	1	3
O=C(NCCC(=O)N1CCN(c2ccccn2)CC1)c1ccc(Br)cc1	.	.	.	2	0	1
Cc1ccc(NC(=O)Cn2cnc([N+](=O)[O-])c2)cc1C	0	4	-13	0	8	0
Cc1[nH]c2ccccc2c1C(=O)CN1C(=O)NC2(CC(C)CC(C)(C)C2)C1=O (stereo unspecified)	-12	-17	19*	2	-1	0
Cc1ccc(S(=O)(=O)/N=C2\C=C(Nc3ccc(O)cc3)C(=O)c3ccccc32)cc1	.	.	.	46*	.	1
CCOC(=O)c1cc(C#N)c(SCC(=O)c2cc(C#N)c(SC)nc2C)nc1C	.	.	.	-3	-75	0
CCN(CC)CCn1c(N)cc(=O)[nH]c1=O	10	5	-13	-2	-10	0
CCC(c1nnnn1Cc1cccs1)N1CCN(C2CCCC2)CC1 (stereo unspecified)	-2	8	20*	0	-1	0
O=C(c1cc(-c2ccco2)nn1-c1cccc(Cl)c1)N1CCCCC1	23	-19	-4	5	56*	4
SMILES	NS3 helicase inh	DNA FID counter	GPR7 antagonist	DAGLB inh	core dimer inh	GRK2 aptamer HTS
CSCCC(NC(=O)c1ccccc1Cl)C(=O)NCCOc1ccc(C)cc1 (stereo unspecified)	.	.	.	1	.	.
Fc1ccccc1CNC(=S)NC1CCCCC1	-7	-8	-13	0	.	0
CCCCN(CC)CCNC(=S)Nc1ccc2nc(N3CCN(C)CC3)cc(C)c2c1	-23	43*	8	2	-6	0
O=C(/C=C\c1ccco1)c1ccc(NC(=O)c2ccco2)cc1	22	-18	-8	-2	57*	1
CC(C)CN(C(=O)COC(=O)c1cc2c(s1)CCC2)C1CCS(=O)(=O)C1 (stereo unspecified)	27	-25	2	1	88*	23
CC(C)(C)C(=O)NC(=S)NNC(=O)C(c1ccccc1)c1ccccc1	0	-22	90*	-2	2	0
CCCC(c1nnnn1C(C)(C)CC)N1CCN(C2CCCC2)CC1 (stereo unspecified)	8	10	18*	1	0	0
CCOC(=O)C1(Cc2ccccc2)CCN(Cc2cn(CC(=O)OC)c3ccccc23)CC1	-49	31	32*	1	-5	0
CN(C)[C@@H]1C(=O)C(C(=O)NCN2CCCC2)=C(O)[C@@]2(O)C(=O)C3=C(O)c4c(O)cccc4[C@@](C)(O)C3CC12 (stereo partly specified)	47*	-15	-1	.	.	.
CCc1nnc(NC(=O)c2ccc(Cl)c(S(=O)(=O)N3CCc4ccccc43)c2)s1	-1	-19	10	3	51*	4
O=C(CNS(=O)(=O)c1ccc2ccccc2c1)OCc1csc(-c2ccccc2)n1	9	-19	3	-3	-8	100*
C/C(=N\Nc1nc(-c2ccc(C)cc2C)cs1)c1cc2ccccc2oc1=O	7	-5	-2	-1	51*	0
CC(C)C(NC(=O)OCc1ccccc1)C(=O)OCC(=O)NCc1ccco1 (stereo unspecified)	20	-27	1	2	75*	0
Cc1cc(Cn2nc(-c3ccccc3)cc2C(=O)NCc2cccs2)on1	.	.	.	-11	15	.
CS(=O)(=O)N(CC(=O)NCCSCc1cccc(Cl)c1)c1ccccc1F	15	-30	0	0	1	0
CCOc1cc(/C=C2\C(=O)N(c3cccc(C(=O)O)c3)N=C2C(F)(F)F)ccc1OCC(=O)Nc1ccccc1OC	4	43*	-17	.	31	0
Cn1c(CCN2CCOCC2)nc2cc(NC(=O)COc3ccc([N+](=O)[O-])cc3)ccc21	4	2	8	0	-11	0
COc1cc(Cl)cc(/C=N\NC(=O)c2ccc3c(c2)OCO3)c1O	.	.	.	7	.	.
